Experimental data gathered from unrelated publications.
Each line is one published result; the experiments were not run side by side.
Sample: plasma
Route: oral

| Structure (SMILES) | test system | setting | bioavailability [%] |
| --- | --- | --- | --- |
| CN1Cc2c(N)cccc2C(=O)N1C1CCC(=O)NC1=O (stereo not shown) | male Sprague-Dawley rat | 3 mg/kg | 82.5 |
| CC(=Nc1ccc(N=Cc2cnccn2)cc1)N(C)C | male Sprague-Dawley rat | 200 mg/kg | 12 |
| O=C(C=Cc1ccccc1)Nc1cc(-c2ccnc(N3CCC(O)CC3)c2)ccn1 | female Sprague-Dawley rat | 50 mg/kg | ~38.5 |
| CC(=O)CC(=O)C1CC(C)C(=O)C1=O (stereo not shown) | male Sprague-Dawley rat | 100 mg/kg | 100 |
| O=C1CC[C@H](N2Cc3cc(N4CCN(CC5CCN(c6ccc([C@@H]7c8ccc(O)cc8CC[C@@H]7c7ccccc7)cc6)CC5)CC4)ccc3C2=O)C(=O)N1 | female Sprague-Dawley rat | 20 mg/kg | 24.2 |
| Nc1ccc(/C=C/C(=O)NCc2cc3cc(-c4ccc(C(=O)N5CCC(F)(F)CC5)cc4)cc(-c4ccc(F)cc4)c3o2)cn1 | rat | 3 mg/kg | 19.6 |
| N#C[C@@]12C[C@@H]1[C@@H](n1cnc3c(N[C@@H](C4CCC4)C4CC4)nc(I)nc31)[C@H](O)[C@@H]2O | male Wistar rat | 1 mg/kg | 7.18 |
| CC1(CN)CCN(c2cnc3c(Sc4ccncc4Cl)n[nH]c3n2)CC1 | male Sprague-Dawley rat | 10 mg/kg | 42.5 |
| CC(/C=C/C=C(\C)C(=O)O)=C\C=C\C=C(C)\C=C\C=C(/C)C(=O)O | female Wistar rat | 20 mg/kg | 55 to 66 |
| Cc1c(C(=O)O)ccc2c3n(nc12)[C@@H]1[C@H](C3)N(CC2CC2)[C@@]2(C(=O)Nc3cc(Cl)ccc32)[C@H]1c1cccc(Cl)c1F | male rat | 2 mg/kg | 55 |
